“Also recorded” adds a separate entry of the source.
Assays:
ERAP1 V737R [1] = target: T1, ERAP1 V737R (Homo sapiens, UniProt Q9NZ08, V737R); assay: Steady-state kinetics of L-AMC hydrolysis ± 7-mer peptide activator, V737R; format: biochemical; conditions: pH 8.0, 27 °C; for allosteric activation in steady state kinetics: 100 μM peptide, 0–2,000 μM L-AMC
Method in brief: (§1)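 Steady-state kinetics used purified His6-tagged ERAP1 (allotype-1, WT or mutant) from baculovirus-infected Sf9 cells at 1.5 µg ml-1. Buffer was 50 mM Tris/HCl pH 8.0, 0.1 M NaCl at 27 °C, with L-AMC at 0–2,000 µM, with or without 100 µM 7-mer peptide. AMC release (ex 380/em 460 nm) was followed for 5 min. Initial rates from three time points (nmoles.min-1.µg-1) were curve-fitted for Vmax, K1/2 and Hill coefficient. Comparisons used Brown-Forsyth one-way ANOVA with Tukey's test.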

ERAP1 WT [2] = assay: Simple activation assay; format: biochemical, human; conditions: 100 μM L-AMC, pH 8.0, 25 °C, 5 min; for activation of L-AMC hydrolysis over basal level: 100 μM peptide
Method in brief: (§2)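 ERAP1 enzyme: allotype-1, WT or point mutant, with a C-terminal His6 tag. It was expressed in Sf9 cells by baculovirus and purified by Ni-NTA and gel filtration. Assay: 1.5 µg ml-1 enzyme in 50 mM Tris/HCl pH 8.0, 0.1 M NaCl at 25 °C, with or without 100 µM 7-mer peptide activator. Hydrolysis of 100 µM L-AMC was followed for 5 min by AMC fluorescence (ex 380/em 460 nm), calibrated with AMC standards.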

ERAP1 WT and variants = format: biochemical, human; conditions: 100 μM peptide; most enzyme variants; 0–2,000 μM L-AMC; pH 8.0; 27 °C
Method in brief: as §1

ERAP1 L734R [3] = assay: Simple activation assay; format: biochemical, human; conditions: 100 μM L-AMC, pH 8.0, 25 °C, 5 min
Method in brief: as §2

ERAP1 I681R [4] = target: T2, ERAP1 I681R (Homo sapiens, UniProt Q9NZ08, I681R); assay: Simple activation assay; format: biochemical; conditions: 100 μM L-AMC, pH 8.0, 25 °C, 5 min
Method in brief: as §2

ERAP1 F803R [5] = assay: Simple activation assay; format: biochemical, human; conditions: 100 μM L-AMC, pH 8.0, 25 °C, 5 min; for activation of L-AMC hydrolysis over basal level: 100 μM peptide
Method in brief: as §2

ERAP1 L733R [6] = target: T3, ERAP1 L733R (Homo sapiens, UniProt Q9NZ08, L733R); assay: Simple activation assay; format: biochemical; conditions: 100 μM L-AMC, pH 8.0, 25 °C, 5 min
Method in brief: as §2

ERAP1 V737R [7] = target: T1, ERAP1 V737R; assay: Simple activation assay; format: biochemical; conditions: 100 μM L-AMC, pH 8.0, 25 °C, 5 min
Method in brief: as §2

ERAP1 = conditions: cited from earlier work
ERAP1 I681R [8] = target: T2, ERAP1 I681R; assay: Steady-state kinetics of L-AMC hydrolysis ± 7-mer peptide activator, I681R; format: biochemical; conditions: pH 8.0, 27 °C
Method in brief: as §1

ERAP1 WT [9] = assay: Allosteric activation of L-AMC hydrolysis, varying peptide effector, ERAP1 WT; format: biochemical, human; conditions: 0–2,000 μM peptide, 100 μM L-AMC, 27 °C, three independent repeats
Method in brief: (§3)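 Recombinant human ERAP1 (allotype-1, WT or Arg point mutant) carrying a C-terminal His6 tag, expressed in baculovirus-infected Sf9 cells and purified by Ni-NTA then gel filtration (full-length peak). 1.5 µg/ml enzyme with 100 µM L-AMC and 7-mer peptide activator varied 0–2,000 µM, in 50 mM Tris/HCl pH 8.0, 0.1 M NaCl, 27 °C, 5 min. AMC fluorescence read at ex 380/em 460 nm against AMC standards. Vmax and AC50 fitted to Michaelis-Menten.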

ERAP1 V737R [10] = target: T1, ERAP1 V737R; assay: Allosteric activation of L-AMC hydrolysis, varying peptide effector, V737R; format: biochemical; conditions: 0–2,000 μM peptide, 100 μM L-AMC, 27 °C, three independent repeats
Method in brief: as §3

ERAP1 L733R [11] = target: T3, ERAP1 L733R; assay: Allosteric activation of L-AMC hydrolysis, varying peptide effector, L733R; format: biochemical; conditions: 0–2,000 μM peptide, 100 μM L-AMC, 27 °C, three independent repeats
Method in brief: as §3

ERAP1 WT [12] = assay: Steady-state kinetics of L-AMC hydrolysis ± 7-mer peptide activator, ERAP1 WT; format: biochemical, human; conditions: pH 8.0, 27 °C
Method in brief: as §1

ERAP1 L734R [13] = assay: Steady-state kinetics of L-AMC hydrolysis ± 7-mer peptide activator, L734R; format: biochemical, human; conditions: pH 8.0, 27 °C
Method in brief: as §1

ERAP1 I681R [14] = target: T2, ERAP1 I681R; assay: Allosteric activation of L-AMC hydrolysis, varying peptide effector, I681R; format: biochemical; conditions: 0–2,000 μM peptide, 100 μM L-AMC, 27 °C, three independent repeats
Method in brief: as §3

ERAP1 F803R [15] = target: T4, ERAP1 F803R (Homo sapiens, UniProt Q9NZ08, F803R); assay: Allosteric activation of L-AMC hydrolysis, varying peptide effector, F803R; format: biochemical; conditions: 0–2,000 μM peptide, 100 μM L-AMC, 27 °C, three independent repeats
Method in brief: as §3

ERAP1 L734R [16] = target: ERAP1 L734R (Homo sapiens, UniProt Q9NZ08, L734R); assay: Allosteric activation of L-AMC hydrolysis, varying peptide effector, L734R; format: biochemical; conditions: 0–2,000 μM peptide, 100 μM L-AMC, 27 °C, three independent repeats
Method in brief: as §3

ERAP1 F803R [17] = target: T4, ERAP1 F803R; assay: Steady-state kinetics of L-AMC hydrolysis ± 7-mer peptide activator, F803R; format: biochemical; conditions: pH 8.0, 27 °C
Method in brief: as §1

ERAP1 L733R [18] = target: T3, ERAP1 L733R; assay: Steady-state kinetics of L-AMC hydrolysis ± 7-mer peptide activator, L733R; format: biochemical; conditions: pH 8.0, 27 °C
Method in brief: as §1

ERAP1 WT [19] = assay: N-terminal peptide trimming, LC-MS/MS, ERAP1 WT; format: biochemical, human; conditions: from 11-mer KL1, pH 7.8, 30 °C, two independent experiments
ERAP1 F803R [20] = target: ERAP1 F803R (Homo sapiens, UniProt Q9NZ08, F803R/R127P); assay: N-terminal peptide trimming, LC-MS/MS, F803R; format: biochemical; conditions: from 11-mer KL1, pH 7.8, 30 °C, two independent experiments
[21] = 100 μM peptide, 0–2,000 μM L-AMC
[22] = 1.5 μg/ml enzyme, 50 mM Tris/HCl pH 8.0, 0.1 M NaCl, 5 min
[23] = read-out: AC50 (half maximal activation concentration), pH 8.0
[24] = 100 μM peptide, relative to wildtype
[25] = no peptide activator, three independent repeats

T3 sequence (Q9NZ08 whole entry L733R): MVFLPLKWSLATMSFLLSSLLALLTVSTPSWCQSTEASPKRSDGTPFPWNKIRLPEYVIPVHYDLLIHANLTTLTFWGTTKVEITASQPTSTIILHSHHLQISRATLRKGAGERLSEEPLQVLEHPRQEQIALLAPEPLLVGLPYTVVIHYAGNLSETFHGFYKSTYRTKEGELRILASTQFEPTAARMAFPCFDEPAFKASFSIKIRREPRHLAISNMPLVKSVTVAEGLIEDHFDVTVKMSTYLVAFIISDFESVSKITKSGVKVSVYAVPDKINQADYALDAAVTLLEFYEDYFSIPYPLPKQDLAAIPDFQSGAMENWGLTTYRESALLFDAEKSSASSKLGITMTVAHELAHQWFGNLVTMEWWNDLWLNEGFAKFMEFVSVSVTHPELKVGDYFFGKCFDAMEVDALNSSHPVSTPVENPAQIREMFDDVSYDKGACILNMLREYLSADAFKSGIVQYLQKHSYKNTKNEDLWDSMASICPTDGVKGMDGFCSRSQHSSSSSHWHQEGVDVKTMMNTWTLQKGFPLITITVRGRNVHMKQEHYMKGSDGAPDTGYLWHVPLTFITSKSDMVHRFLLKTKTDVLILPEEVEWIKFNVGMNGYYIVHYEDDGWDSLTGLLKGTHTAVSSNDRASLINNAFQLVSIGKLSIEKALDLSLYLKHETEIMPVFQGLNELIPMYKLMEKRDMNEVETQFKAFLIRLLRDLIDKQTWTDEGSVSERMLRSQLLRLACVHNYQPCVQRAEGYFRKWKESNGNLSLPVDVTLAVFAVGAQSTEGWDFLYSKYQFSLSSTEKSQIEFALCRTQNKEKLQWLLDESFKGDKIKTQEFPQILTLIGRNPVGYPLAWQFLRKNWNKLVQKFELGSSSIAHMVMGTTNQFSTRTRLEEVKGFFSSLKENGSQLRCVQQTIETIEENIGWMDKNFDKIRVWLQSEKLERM
T2 sequence (Q9NZ08 whole entry I681R): as the sequence (Q9NZ08 whole entry L733R) above, with I681R, R733L counted along it
T4 sequence (Q9NZ08 whole entry F803R): as the sequence (Q9NZ08 whole entry L733R) above, with R733L, F803R counted along it
T1 sequence (Q9NZ08 whole entry V737R): as the sequence (Q9NZ08 whole entry L733R) above, with R733L, V737R counted along it
Sequence of ERAP1 L734R (Homo sapiens, UniProt Q9NZ08, L734R) (Q9NZ08 whole entry L734R): as the sequence (Q9NZ08 whole entry L733R) above, with R733L, L734R counted along it
Sequence of ERAP1 F803R (Homo sapiens, UniProt Q9NZ08, F803R/R127P) (Q9NZ08 whole entry R127P/F803R): as the sequence (Q9NZ08 whole entry L733R) above, with R127P, R733L, F803R counted along it

## IINFEKE
ERAP1 V737R [1]
  allosteric activation in steady state kinetics: significantly activated; also recorded: not a very effective activator
ERAP1 WT [2]
  activation of L-AMC hydrolysis over basal level: not activated significantly above their basal levels; also recorded: did not show significant difference from their respective basal activity
ERAP1 WT and variants
  change of sigmoidal curves, h values, or Vmax: did not change much the sigmoidal curves
ERAP1 L734R [3]; 100 μM peptide
  activation of L-AMC hydrolysis over basal level: not activated significantly above their basal levels
ERAP1 I681R [4]; 100 μM peptide
  activation of L-AMC hydrolysis over basal level: not activated significantly above their basal levels
ERAP1 F803R [5]
  activation of L-AMC hydrolysis over basal level: not activated significantly above their basal levels; also recorded: did not show significant difference from their respective basal activity
ERAP1 L733R [6]; 100 μM peptide
  activation of L-AMC hydrolysis over basal level: not activated significantly above their basal levels; also recorded: did not show significant difference from their respective basal activity
ERAP1 V737R [7]; 100 μM peptide
  activation of L-AMC hydrolysis above basal activity: ~ 30%
  activation of L-AMC hydrolysis over basal level: slight but significant activation

## QLESIINFEKL [KL1]
ERAP1
  processing by ERAP1: efficiently processed by ERAP1

## IINFEKL
ERAP1 I681R [8]; [21]
  allosteric activation in steady state kinetics: significant or dramatic increase of Vmax
ERAP1 V737R [1]
  allosteric activation in steady state kinetics: significant or dramatic increase of Vmax
ERAP1 WT [2]
  activation of L-AMC hydrolysis over basal level: significant increase
ERAP1 WT [9]; [22]
  Vmax of L-AMC hydrolysis, peptide activator varied: 241 ± 6 nmol/min/µg
ERAP1 WT [9]; [23]
  AC50: 80 ± 10 µM
ERAP1 L734R [3]; [24]
  allosteric activation compared to wildtype enzyme: ~55%
ERAP1 I681R [4]; [24]
  allosteric activation compared to wildtype enzyme: about 75%
ERAP1 V737R [10]; [22]
  Vmax of L-AMC hydrolysis, peptide activator varied: 62 ± 7 nmol/min/µg
ERAP1 V737R [10]; [23]
  AC50: 590 ± 170 µM
ERAP1 L733R [11]; [22]
  Vmax of L-AMC hydrolysis, peptide activator varied: 211 ± 10 nmol/min/µg
ERAP1 L733R [11]; [23]
  AC50: 440 ± 60 µM
ERAP1 WT [12]; [21]
  allosteric activation in steady state kinetics: significant or dramatic increase of Vmax; also recorded: effective allosteric activator
ERAP1 F803R [5]
  activation of L-AMC hydrolysis over basal level: significant increase
ERAP1 L734R [13]; [21]
  allosteric activation in steady state kinetics: significant or dramatic increase of Vmax
ERAP1 L733R [6]; [24]
  allosteric activation compared to wildtype enzyme: ~50%
ERAP1 I681R [14]; [22]
  Vmax of L-AMC hydrolysis, peptide activator varied: 175 ± 54 nmol/min/µg
ERAP1 I681R [14]; [23]
  AC50: 1460 ± 840 µM
ERAP1 F803R [15]; [22]
  Vmax of L-AMC hydrolysis, peptide activator varied: 217 ± 9 nmol/min/µg
ERAP1 F803R [15]; [23]
  AC50: 170 ± 30 µM
ERAP1 L734R [16]; [22]
  Vmax of L-AMC hydrolysis, peptide activator varied: 112 ± 8 nmol/min/µg
ERAP1 L734R [16]; [23]
  AC50: 580 ± 120 µM
ERAP1 V737R [7]; 100 μM peptide
  activation of L-AMC hydrolysis over basal level: lowest activity in the presence of IINFEKL peptide and with the smallest activation from its basal activity
ERAP1 F803R [17]; [21]
  allosteric activation in steady state kinetics: significant or dramatic increase of Vmax; also recorded: effective allosteric activator
ERAP1 L733R [18]; [21]
  allosteric activation in steady state kinetics: significant or dramatic increase of Vmax

## LESIINFEKL [KL2]
ERAP1 WT [19]
  time after which the amount of 10-mer product began to decrease: > 10 min
ERAP1 F803R [20]
  time after which the amount of 10-mer product began to decrease: > 10 min

## Cc1cc(=O)oc2cc(NC(=O)[C@@H](N)CC(C)C)ccc12 [L-AMC, leucine-7-amido-4-methyl-coumarin, reference compound]
ERAP1 I681R [8]; [25]
  Hill coef. (h): 1.8
  K1/2 (half-Vmax concentration of L-AMC): 0.23 ± 0.04 mM
ERAP1 V737R [1]; [25]
  Hill coef. (h): 1.9
  K1/2 (half-Vmax concentration of L-AMC): 0.52 ± 0.09 mM
ERAP1 WT [2]; no peptide
  basal L-AMC hydrolysis: low but detectable basal level
ERAP1 L734R [3]; no peptide
  basal L-AMC hydrolysis: low but detectable basal level; also recorded: higher than the other mutant enzymes and the WT enzyme
ERAP1 I681R [4]; no peptide
  basal L-AMC hydrolysis: low but detectable basal level; also recorded: higher than the other mutant enzymes and the WT enzyme
ERAP1 WT [12]; [25]
  Hill coef. (h): 2.6
  K1/2 (half-Vmax concentration of L-AMC): 0.38 ± 0.05 mM
ERAP1 F803R [5]; no peptide
  basal L-AMC hydrolysis: low but detectable basal level
ERAP1 L734R [13]; [25]
  Hill coef. (h): 1.3
  K1/2 (half-Vmax concentration of L-AMC): 0.33 ± 0.09 mM
ERAP1 L733R [6]; no peptide
  basal L-AMC hydrolysis: low but detectable basal level
ERAP1 V737R [7]; no peptide
  basal L-AMC hydrolysis: low but detectable basal level
ERAP1 F803R [17]; [25]
  K1/2 (half-Vmax concentration of L-AMC): 0.39 ± 0.06 mM
ERAP1 L733R [18]; [25]
  Hill coef. (h): 1.5
  K1/2 (half-Vmax concentration of L-AMC): 0.19 ± 0.03 mM

From publication PMC10841542 (Immunology, 2023)
